Source: ChEMBL document CHEMBL1149336, “Fumarranol, a rearranged fumagillin analogue that inhibits angiogenesis in vivo” (J Med Chem, 2006)
The source made the active and inactive calls. The rule behind the calls is not given here.

Columns and labels:
AEC [1] = assay: Antiproliferative activity against BAEC; conditions: Bos taurus
Mus musculus [2] = assay: Inhibition of VEGF and FGF-stimulated angiogenesis in mouse at 90 mg/kg by Matrigel plug assay; type: functional, organism-based; design: dose 90 mg/kg
Method in brief: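 Matrigel with VEGF and basic FGF injected subcutaneously into mice and left 10 days while new vessels grew in. Compound given at 90 mg/kg/day. Vessel ingrowth was judged by the red colour of the plug and by MAS-trichrome staining of plug slices.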

Mus musculus [3] = assay: Ulceration in mouse at 90 mg/kg; type: functional, organism-based; design: dose 90 mg/kg
Method in brief: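 Mice in the VEGF/bFGF matrigel-plug study were dosed at 90 mg/kg/day and their skin was inspected for ulceration.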

AEC [4] = assay: Antiproliferative activity against BAEC at 100 uM; type: functional, cell-based; conditions: Bos taurus
[5] = target: Methionine aminopeptidase 2 (Homo sapiens) (UniProt P50579); assay: Inhibition of human MetAP2 at 100 uM
Sequence of Methionine aminopeptidase 2 (Homo sapiens) (P50579 2-478 limits assumed): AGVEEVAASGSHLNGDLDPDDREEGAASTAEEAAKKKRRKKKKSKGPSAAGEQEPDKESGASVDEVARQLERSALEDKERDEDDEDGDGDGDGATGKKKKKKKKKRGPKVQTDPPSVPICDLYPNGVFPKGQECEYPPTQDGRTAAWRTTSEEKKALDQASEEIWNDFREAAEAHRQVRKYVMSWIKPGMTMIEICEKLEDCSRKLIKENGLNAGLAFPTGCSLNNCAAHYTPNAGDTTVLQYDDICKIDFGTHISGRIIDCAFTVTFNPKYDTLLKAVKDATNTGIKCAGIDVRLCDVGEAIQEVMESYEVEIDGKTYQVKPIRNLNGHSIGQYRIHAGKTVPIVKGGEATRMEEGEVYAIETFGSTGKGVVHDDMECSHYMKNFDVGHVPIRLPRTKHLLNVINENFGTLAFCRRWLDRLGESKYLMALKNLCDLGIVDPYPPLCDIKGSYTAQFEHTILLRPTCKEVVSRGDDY

Mus musculus [6] = assay: Inhibition of VEGF and FGF-stimulated angiogenesis in mouse at 30 mg/kg by Matrigel plug assay; type: functional, organism-based; design: dose 30 mg/kg
Method in brief: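 Mice received subcutaneous matrigel containing VEGF and basic FGF, with the agent dosed at 30 mg/kg/day. After 10 days, vessel ingrowth into the plug was judged by the plug's red colour and by MAS-trichrome staining of matrigel slices to visualize blood vessels.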

Mus musculus [7] = assay: Ulceration in mouse at 30 mg/kg; type: functional, organism-based; design: dose 30 mg/kg

| SMILES | IC50 (AEC [1]) | Activity (AEC [4]) | Activity [5] | other results |
| --- | --- | --- | --- | --- |
| CO[C@]12C(=O)CC[C@@]1(CO)C2[C@@]1(C)O[C@@H]1CC=C(C)C (stereo not given in full) [FUMARRANOL] | 34 nM | – | – | Activity (Mus musculus [2]): Active; Activity (Mus musculus [3]): inactive |
| CO[C@@H]1C(=O)CC[C@](O)(C=O)[C@H]1[C@@]1(C)O[C@@H]1CC=C(C)C [FUMAGALONE] | 52 nM | – | – | – |
| CCOC(=O)CCCC/C=C/C[C@H]1O[C@]1(C)C1[C@]2(CO)CCC(=O)[C@]12OC (stereo not given in full) | – | inactive | inactive | – |
| CO[C@]12C(=O)CC[C@@]1(CN1C(=O)c3ccccc3C1=O)C2[C@@]1(C)O[C@@H]1CC=C(C)C (stereo not given in full) | – | inactive | inactive | – |
| CO[C@]12C(=O)CC[C@@]1(C=O)C2[C@@]1(C)O[C@@H]1CC=C(C)C (stereo not given in full) | 370 nM | – | – | – |
| CO[C@@]12C([C@@]3(C)O[C@@H]3CC=C(C)C)[C@]1(CO)CC[C@H]2O (stereo not given in full) | – | inactive | inactive | – |
| COC[C@@]12CCC(=O)[C@]1(OC)C2[C@@]1(C)O[C@@H]1CC=C(C)C (stereo not given in full) | – | inactive | inactive | – |
| CO[C@@H]1[C@H](OC(=O)NC(=O)CCl)CC[C@]2(CO2)[C@H]1[C@@]1(C)O[C@@H]1CC=C(C)C [O-CHLOROACETYLCARBAMOYLFUMAGILLOL] | 0.037 nM | – | – | Activity (Mus musculus [6]): Active; Activity (Mus musculus [7]): Active |
| CO[C@]12C(=O)CC[C@@]1(CO)C2C(C)CCC=C(C)C (stereo not given in full) | 4000 nM | – | – | – |
| CO[C@]12C(=O)CC[C@@]1(CO)[C@H]2/C(C)=C/CC=C(C)C | 1780 nM | – | – | – |
| CO[C@]12C(=O)/C(=C/c3ccco3)C[C@@]1(CO)C2[C@@]1(C)O[C@@H]1CC=C(C)C (stereo not given in full) | – | inactive | inactive | – |
